This note sets out measurements from the array DNA melting data of Ke et al. (doi:10.1101/2024.01.08.574731).

A short description of data set [1]: folding enthalpy; higher = less favourable; fluorescence melt of hairpins on a sequencing array, two-state fit. As to conditions: sodium 0.088 M. Summed up:
(§1)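 Folding enthalpy and melting temperature come from bootstrapped two-state fits to Cy3 fluorescence of library hairpins carrying annealed Cy3 and quencher oligos on a sequenced MiSeq flow cell. Imaging was done in 50 mM Na-HEPES pH 8.0, 25 mM NaCl, stepping by 2.5 °C up to 60 °C, and signals were normalised to pre-quench Cy3 and to control constructs. Results of four replicates were combined by inverse variance, and fitted temperatures were raised by 9.35 °C to match UV melts.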

Data set [2] in a line: melting temperature; fluorescence melt of hairpins on a sequencing array, two-state fit, raised by 9.35 °C to match UV melts. The note with it: sodium 0.088 M. Summed up:
as §1

In the case of GCCGTGGGAAACTACGGC (((((.(....).))))), the folding enthalpy in data set [1] is -42.8 kcal/mol. Moreover, in data set [2], the Tm is 61.1 °C.
As for GTACGAGGAAACTCGTAC (((((((....))))))), the folding enthalpy in data set [1] is -36.4 kcal/mol. In data set [2], the Tm amounted to 61.9 °C.
With GATCTACTTTAGATC ((((((...)))))), the folding enthalpy in data set [1] is -30.1 kcal/mol. For the same sequence, the Tm in data set [2] was 41.7 °C.
On the same counts, the results for GGGTAGGGAAACTTACCC (((((.(....).))))) are -29.5 kcal/mol and 45.8 °C.
On the same counts, the results for GGTACCGGAAACGATACC ((((.((....)).)))) are -31.9 kcal/mol and 42.7 °C.
Regarding CGTTCGGAAACGACAACG ((((((....)))..))), in data set [1], the folding enthalpy is -15.2 kcal/mol. In data set [2], the Tm worked out at 34.4 °C.
As to GCACAGGGAAACCCATGC (((..((....))..))), the folding enthalpy in data set [1] was -17.6 kcal/mol. Further, in data set [2], the Tm is 32 °C.
Turning to GTTGCAGGAAACCACAAC ((((..(....)..)))), in data set [1], the folding enthalpy was -18.2 kcal/mol. The Tm in data set [2] stood at 27.4 °C.
As for GGGAACGAAAGTTTCCC ((((((....))).))), the folding enthalpy in data set [1] is -31.5 kcal/mol. The Tm in data set [2] turned out to be 52.9 °C.
Regarding GCATCACCGAAAGGTTGC (((..(((....)))))), the folding enthalpy in data set [1] was -19.1 kcal/mol. Besides, in data set [2], the Tm stood at 37.4 °C.
In the case of GTACCGCGAAAGCGTTAC (((.(((....))).))), the folding enthalpy in data set [1] was -21 kcal/mol. Also, the Tm in data set [2] is 42.9 °C.
As to GATCCCCCCGGGGATC ((((((....)))))), the folding enthalpy in data set [1] was -39.7 kcal/mol. In data set [2], the Tm came out at 65.9 °C.
Consider GTTGGAACGAAAGTTAAC (((..(((....)))))), for which the folding enthalpy in data set [1] was -14.5 kcal/mol. For the same sequence, in data set [2], the Tm turned out to be 29.6 °C.
Turning to GTTCGGGAAACCGAAC ((((((....)))))), in data set [1], the folding enthalpy is -38.1 kcal/mol. The Tm in data set [2] came to 61.1 °C.
As for GATCTTGACGAAGATC ((((((....)))))), the folding enthalpy in data set [1] was -26.5 kcal/mol. Further, the Tm in data set [2] was found to be 46.1 °C.
On the same counts, the results for GTTCGTGGAAACGCGAAC (((((.(....).))))) are -41.3 kcal/mol and 55.3 °C.
As to GATCAGCAGTCTGATC ((((((....)))))), the folding enthalpy in data set [1] was -34.4 kcal/mol. For the same sequence, the Tm in data set [2] was 48.8 °C.
On the same counts, the results for GGCTTCGAAAGAACTGCC ((((((....)))..))) are -21.5 kcal/mol and 36.7 °C.
Turning to GATCGCTCGAGCGATC ((((((....)))))), the folding enthalpy in data set [1] was -42.1 kcal/mol. Moreover, the Tm in data set [2] came out at 67.6 °C.
With GCACCGCGAAAGCAGTGC ((((.((....)).)))), the folding enthalpy in data set [1] is -25.6 kcal/mol. Further, the Tm in data set [2] was 65 °C.
In the case of GACCCGGGAAACCGAGTC (((.(((....))).))), in data set [1], the folding enthalpy is -32.8 kcal/mol. Also, the Tm in data set [2] amounted to 45.3 °C.
Consider GCCTGGCGAAAGCGAAGC ((.(.((....)).).)), for which the folding enthalpy in data set [1] is -7.77 kcal/mol. In addition, the Tm in data set [2] worked out at 31.9 °C.
In the case of GATTGCGGAAACGCAGTC ((.((((....)))).)), the folding enthalpy in data set [1] was -25.2 kcal/mol. In data set [2], the Tm amounted to 49.6 °C.
For the sequence GATCCGAAATCGGATC ((((((....)))))), the folding enthalpy in data set [1] is -35.4 kcal/mol. Besides, the Tm in data set [2] is 54.9 °C.
As to GTAGCCGGAAACAGCTAC (((((.(....).))))), the folding enthalpy in data set [1] is -22.2 kcal/mol. In data set [2], the Tm amounted to 43.4 °C.
On the same counts, the results for GATCCCTATCGGGATC ((((((....)))))) are -38 kcal/mol and 60.2 °C.
With GATCGTTGGCACGATC ((((((....)))))), the folding enthalpy in data set [1] is -32.1 kcal/mol. Also, the Tm in data set [2] was 52.5 °C.
Consider GATCCAAGTTGGATC ((((((...)))))), for which the folding enthalpy in data set [1] was -35.7 kcal/mol. Moreover, the Tm in data set [2] worked out at 49.1 °C.
Regarding GAAGAGGGAAACCCCTTC ((((.((....)).)))), the folding enthalpy in data set [1] is -21.2 kcal/mol. For the same sequence, the Tm in data set [2] amounted to 35.7 °C.
As for GTTACAGGAAACTGTAAC (((((((....))))))), the folding enthalpy in data set [1] is -42.8 kcal/mol. The Tm in data set [2] is 55.5 °C.
For the sequence GATCTCATGGAGATC ((((((...)))))), in data set [1], the folding enthalpy was -33.9 kcal/mol. Further, in data set [2], the Tm was found to be 54 °C.
GCCGACGAAAGTCTGGGC ((((((....)))..))): in data set [1], the folding enthalpy is -27.6 kcal/mol. The Tm in data set [2] is 54.6 °C.
Take GATCGCCCTAGCGATC ((((((....)))))): the folding enthalpy in data set [1] was -34.4 kcal/mol. For the same sequence, the Tm in data set [2] was 69.1 °C.
In the case of GCTGGCGAAAGCCGAAGC ((((((....)))..))), in data set [1], the folding enthalpy is -16.5 kcal/mol. The Tm in data set [2] was determined as 50.8 °C.
The corresponding values for GCCATGCGAAAGCCTTGC ((.(.((....)).).)) are -10 kcal/mol and 26.6 °C.
As for GCCCTAGGAAACTGGGGC ((((.((....)).)))), the folding enthalpy in data set [1] is -33.7 kcal/mol. The Tm in data set [2] amounted to 55.4 °C.
Consider GGTTAAACGAAAGTTACC (((..(((....)))))), for which, in data set [1], the folding enthalpy is -14.3 kcal/mol. Besides, the Tm in data set [2] was 32 °C.
